Data set [1] deals with Mus musculus. Kind of data set: Anticonvulsant activity against maximal electroshock (MES) induced seizures in mice 30 minutes after ip administration of 600 mg/kg; A=Active. Details: dose 600 mg/kg. The format is functional, organism-based. In short, it runs like this: (§1)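 Male Carworth Farms No. 1 mice were dosed ip with compound in 30% polyethylene glycol 400, at 30, 100 and 300 mg/kg and sometimes 600 mg/kg, and tested 30 min and 4 h later. A drop of 0.9% saline went in the eye, then 60-cycle AC at 50 mA was given for 0.2 s via corneal electrodes. Protection meant abolition of hind limb tonic extension.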

Data set [2] has as its system Mus musculus. The data set can be described thus: Anticonvulsant activity against maximal electroshock (MES) induced seizures in mice 4 hours after ip administration of 600 mg/kg; A=Active. The data set is classed as functional, organism-based. Details: dose 600 mg/kg. In a few lines:
as §1
Background: The maximal electroshock test induces tonic seizures with an electrical stimulus.

Data set [3] deals with Mus musculus. Kind of data set: Anticonvulsant activity against sc pentylenetetrazole induced convulsions in mice 30 minutes after ip administration of 600 mg/kg; A=Active. Also noted: dose 600 mg/kg. The format is functional, organism-based. In a few lines:
(§2)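 Male Carworth Farms No. 1 mice were dosed ip with compound in 30% PEG 400, at 30–600 mg/kg, and read at 30 min and 4 h. Pentylenetetrazole was given at 85 mg/kg as a 0.5% solution sc in the posterior midline. Protection meant no single episode of clonic spasms lasting at least 5 s over a 30-min observation.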

The test system of data set [4] is Mus musculus. Kind of data set: Anticonvulsant activity against subcutaneous pentylenetetrazole induced convulsions in mice 4 hr after ip administration of 600 mg/kg. The data set is classed as functional, organism-based. Also noted: dose 600 mg/kg. In short, it runs like this:
as §2

The test system of data set [5] is Mus musculus. Kind of data set: Compound was tested for toxicity by rotarod assay method in mice 30 min after ip administration of 600 mg/kg; A=Active. The format is organism-based. The following applies: in vivo, 0.5 h. Details: dose 600 mg/kg, route intraperitoneal. In general terms: In the rotarod test animals must keep their balance on a rotating rod.
Data set [6] deals with Mus musculus. Kind of data set: Compound was tested for toxicity by rotarod assay method in mice 4 hours after ip administration of 600 mg/kg; NA=No activity. The format is organism-based. Also noted: dose 600 mg/kg, route intraperitoneal. The following applies: in vivo.
In data set [7] the test system is Mus musculus. The data set can be described thus: Anticonvulsant activity against maximal electroshock (MES) induced seizures in mice 30 minutes after ip administration of 600 mg/kg; NA=No activity. The format is functional, organism-based. Details: dose 600 mg/kg. In a few lines: as §1
The subject of data set [8] is Mus musculus. Kind of data set: Anticonvulsant activity against maximal electroshock (MES) induced seizures in mice 4 hours after ip administration of 600 mg/kg. The data set is classed as functional, organism-based. Details: dose 600 mg/kg. In short, it runs like this: as §1
Data set [9] deals with Mus musculus. Kind of data set: Anticonvulsant activity against subcutaneous pentylenetetrazole induced convulsions in mice 30 min after ip administration of 600 mg/kg. The format is functional, organism-based. Also noted: dose 600 mg/kg. In a few lines: as §2
The subject of data set [10] is Mus musculus. The data set can be described thus: Anticonvulsant activity against subcutaneous pentylenetetrazole induced convulsions in mice 4 hours after ip administration of 600 mg/kg; No=No activity. The data set is classed as functional, organism-based. Also noted: dose 600 mg/kg. In a few lines:
as §2

Data set [11] has as its system Mus musculus. The data set can be described thus: Compound was tested for toxicity by rotarod assay method in mice 30 min after ip administration at 600 mg/kg; no activity. The data set is classed as organism-based. Details: dose 600 mg/kg, route intraperitoneal. The following applies: in vivo, 0.5 h.
Data set [12] deals with Mus musculus. The data set can be described thus: Compound was tested for toxicity by rotarod assay method in mice 4 hours after ip administration at 600 mg/kg; no activity. The format is organism-based. Details: dose 600 mg/kg, route intraperitoneal. The following applies: in vivo.
The subject of data set [13] is Mus musculus. The data set can be described thus: Anticonvulsant activity against maximal electroshock (MES) induced seizures in mice 30 minutes after ip administration of 300 mg/kg; A=Active. The format is functional, organism-based. Also noted: dose 300 mg/kg. In a few lines:
as §1

Data set [14] deals with Mus musculus. Kind of data set: Anticonvulsant activity against maximal electroshock (MES) induced seizures in mice 4 hours after ip administration of 300 mg/kg; A=Active. The format is functional, organism-based. Also noted: dose 300 mg/kg. In short, it runs like this:
as §1

Data set [15] has as its system Mus musculus. Kind of data set: Anticonvulsant activity against sc pentylenetetrazole-induced convulsions in mice 30 minutes after ip administration of 300 mg/kg; A=Active. The format is functional, organism-based. Also noted: dose 300 mg/kg. In short, it runs like this: as §2

Molecules are shown by their SMILES. Calls of active or inactive are those of the source. The rule behind the calls is not given here.

Turning to `Cc1ccc(NC(=O)c2ccccc2N)c(C)c1`, the Anticonvulsant activity entry in the data set with Mus musculus [1], in the data set on Mus musculus [2] and with Mus musculus [3] was “Active” each time. Besides, the Anticonvulsant activity entry with Mus musculus [4] was “inactive”. For the same molecule, the Toxicity entry is listed as “Active” with Mus musculus [5] and “Not Active” with Mus musculus [6].

Regarding `CC(C)c1ccccc1NC(=O)c1ccccc1N`, the Anticonvulsant activity result in the data set with Mus musculus [7], in the data set on Mus musculus [8], in the data set with Mus musculus [9] and in the data set on Mus musculus [10] was “inactive” in each case. The Toxicity entry with Mus musculus [11] and in the data set on Mus musculus [12] was “Not Active” each time.

In the case of `Cc1cccc(NC(=O)c2ccccc2N)c1`, the Anticonvulsant activity entry in the data set with Mus musculus [7], in the data set on Mus musculus [8], in the data set on Mus musculus [9] and with Mus musculus [10] was “inactive” in each case. Besides, the Toxicity entry in the data set on Mus musculus [11] and in the data set on Mus musculus [12] was “Not Active” in each case.

For `Cc1ccc(NC(=O)c2ccccc2N)cc1`, the Anticonvulsant activity entry with Mus musculus [7], in the data set with Mus musculus [8], in the data set on Mus musculus [9] and with Mus musculus [10] was “inactive” throughout. Besides, the Toxicity entry in the data set on Mus musculus [11] and in the data set on Mus musculus [12] was “Not Active” each time.

Regarding `Cc1cc(C)cc(NC(=O)c2ccccc2N)c1`, the Anticonvulsant activity result in the data set with Mus musculus [7], with Mus musculus [8], with Mus musculus [9] and with Mus musculus [10] was “inactive” each time. In addition, the Toxicity entry with Mus musculus [11] and with Mus musculus [12] was “Not Active” in each case.

As to `Cc1ccc(NC(=O)c2ccccc2N)cc1C`, the Anticonvulsant activity entry with Mus musculus [7], in the data set on Mus musculus [8], with Mus musculus [9] and in the data set on Mus musculus [10] was “inactive” throughout. The Toxicity result in the data set with Mus musculus [11] and in the data set on Mus musculus [12] was “Not Active” each time.

In the case of `Cc1cc(C)cc(NC(=O)c2cccc(N)c2)c1`, the Anticonvulsant activity result with Mus musculus [13], in the data set on Mus musculus [14] and with Mus musculus [15] was “Active” in each case. Moreover, the Anticonvulsant activity result in the data set on Mus musculus [4] was “inactive”. In the data set on Mus musculus [5], the Toxicity result is “Active”.

Consider `Cc1ccc(C)c(NC(=O)c2ccccc2N)c1`, for which the Anticonvulsant activity result in the data set on Mus musculus [7], in the data set on Mus musculus [8], in the data set with Mus musculus [9] and in the data set on Mus musculus [10] was “inactive” in each case. Also, the Toxicity entry with Mus musculus [11] and in the data set on Mus musculus [12] was “Not Active” each time.

In the case of `Cc1ccc(NC(=O)c2cccc(N)c2)c(C)c1`, the Anticonvulsant activity entry with Mus musculus [7], in the data set with Mus musculus [8], in the data set with Mus musculus [9] and in the data set with Mus musculus [10] was “inactive” each time. The Toxicity result with Mus musculus [11] and in the data set with Mus musculus [12] was “Not Active” in each case.

Regarding `CCc1cccc(C(C)C)c1NC(=O)c1ccccc1N`, the Anticonvulsant activity entry in the data set on Mus musculus [7], in the data set with Mus musculus [8], with Mus musculus [9] and in the data set on Mus musculus [10] was “inactive” each time. Also, the Toxicity result with Mus musculus [11] and in the data set with Mus musculus [12] was “Not Active” in each case.

Take `Cc1ccc(C)c(NC(=O)c2cccc(N)c2)c1`: the Anticonvulsant activity entry in the data set on Mus musculus [7], in the data set with Mus musculus [8], with Mus musculus [9] and with Mus musculus [10] was “inactive” in each case. Further, the Toxicity result in the data set on Mus musculus [11] and with Mus musculus [12] was “Not Active” each time.

For the origin of these results see ChEMBL document CHEMBL1123352, “Anticonvulsant activity of 2- and 3-aminobenzanilides” (J Med Chem, 1986).
